Screens from PubChem BioAssay.
INS promoter act = TRM-6 insulin promoter activation; TRM-6 cells, insulin promoter eGFP reporter, imaging; plate-scaled: unstimulated 0, stimulated control 100; AID 1296; activation, % at 2 µM; actives 0.81% (n = 130,000);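 active = activation at 2 µM above a set limit, confirmed on inspection of the cell images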;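 also: share of cells whose green reporter signal exceeds an intensity cutoff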
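material = TRM-6 human fetal islet cells, insulin promoter–eGFP reporter | input = 1,000 TRM-6 cells seeded per well | benchmarks = stimulated versus unstimulated wells as plate controls | measured by = automated fluorescence imaging of paraformaldehyde-fixed, Hoechst-counterstained cells, green channel | schedule = compound exposure 48 h, 37 °C | reagent = tamoxifen at 0.75 µM added at seeding for reporter induction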
Hits are given with their value; - = inactive; + = active, no number; [ ] = remark or other dose. This excerpt belongs to a sample that is enriched for hits.

SMILES	INS promoter act
CCOCC(=O)Nc1nnc(COC)s1	-
Cc1ccc(NC(=S)NCc2cccs2)c(C)c1	-
CC1(c2ccc([N+](=O)[O-])c(CS(=O)(=O)c3ccccc3)c2)OCCO1	627.3
CCNC(=O)c1c(C)nc2ccccn12	-
O=C(OC1CCCCC1=O)c1ccc(S(=O)(=O)Nc2ccccc2)cc1 (centres undefined)	-
N#C/C(=C\c1ccc(N2CCOCC2)o1)c1nc2ccccc2[nH]1	142
Cc1ccc(CCNC(=O)C2CCN(S(=O)(=O)c3cccc4nsnc34)CC2)cc1	-
Cc1cc(C)cc(-n2nnnc2-c2cn(C)nc2C(F)(F)F)c1	132
CC#C[C@]1(O)CC[C@H]2[C@@H]3CCC4=CC(=O)CCC4=C3[C@@H](c3ccc(N(C)C)cc3)C[C@@]21C	-
Cc1nn(-c2ccccc2)c(C)c1/C=N/NC(=O)CSc1nnc(SCc2ccccc2Cl)s1	-
CCOc1cc(-c2noc(CCC(=O)Nc3cccnc3)n2)ccc1OC	-
CCC(CC)C(=O)Nc1nnc(SCC(=O)NC(C)(C)C)s1	-
CCOC(=O)/C(=C/C=C1\Sc2cc(OCC)c(OCC)cc2N1CC)C(C)=O	669.2[fluoresces]
Cc1ccc(/C=C(\C#N)c2nc3ccccc3[nH]2)s1	-
CCC(C)(C)NC(=O)C1CCN(S(=O)(=O)c2cccs2)CC1	+[fluoresces]
Cc1ccc(NC(=O)C(Cc2ccccc2)N2C(=O)C3C4CCC(C4)C3C2=O)cc1Cl (centres undefined)	-
O=C(Cn1nc(C(F)(F)F)c2c1CCC2)NC1CCCCC1	-
CC(CN(C)Cc1nc(Cc2cccc(C(F)(F)F)c2)no1)CN1CCCC1 (centres undefined)	-
CCOc1ccc(NC(=S)N2CCC(C(N)=O)CC2)cc1	-
COc1ccccc1N1CCN(S(=O)(=O)Cc2ccccc2Cl)CC1	-
CC(C)CC(=O)Nc1nnc(SCC(=O)NCc2ccc3c(c2)OCO3)s1	-
O=C(C[n+]1ccccc1)Nc1ccccc1C(=O)O	-
CSc1cnc2c(N)nc(N(C)C)nc2n1	-
N#Cc1sc2nc(-c3cccs3)cc(-c3ccccc3)c2c1N	-
CCC(=O)N1CCN(c2ccc(NC(=O)c3ccc(-c4ccccc4)cc3)cc2)CC1	-
SMILES	INS promoter act
O=C(O)Cc1ccc(C(=O)c2ccccc2F)s1	-
Cc1ccc(S(=O)(=O)NNC(=O)NC23CC4CC(CC(C4)C2)C3)cc1	-
CCOC(=O)c1c(NC(=O)CN2CCN(C(=O)c3ccco3)CC2)sc2c1CCCC2	-
CCn1c(=O)c2ccccc2n2c(SCC(=O)NCc3cccs3)nnc12	136.4
CCOC(=O)N1CCN(C(=O)COc2ccc(S(=O)(=O)NC3CCCCC3)cc2C)CC1	-
Cc1nc2ccccn2c1C(=O)NCC(C)C	-
O=C(c1ccco1)N1CCN(C(c2ccc(Cl)cc2)c2nnnn2Cc2ccccc2)CC1 (centres undefined)	-
COc1ccccc1NC(=O)CCc1nc(-c2ccccc2F)no1	305
O=C(NCCCN1CCOCC1)c1cc(-c2ccccc2)on1	-
Cc1ccc(C(=O)NNC(=O)CSc2nnc(-c3ccccc3)n2Cc2ccccc2)cc1	-
CCN(CC)S(=O)(=O)c1ccc(C(=O)OCCN2C(=O)c3cccc4c(N5CCOCC5)ccc(c34)C2=O)cc1	-
COc1ccccc1NC(=O)Nc1nc(C(C)(C)C)cs1	-
COc1cc(NC(=O)C2CCCN(c3ncccn3)C2)cc(OC)c1 (centres undefined)	-
Cn1cc(Cl)c(C(=O)NNC(=S)NC2CCCCC2)n1	491.7
COC(=O)c1ccc(C(=O)OC)c(NC(=O)C(C)(C)C)c1	-
CC(C)NC(=O)/C(C#N)=C\c1ccc(N(C)C)o1	560
NC(=O)C1CCN(C(=O)COc2ccc(S(=O)(=O)NCc3ccccc3)cc2Cl)CC1	-
CN(Cc1ccccc1)S(=O)(=O)c1ccc(Cl)c(C(=O)NCc2ccc3c(c2)OCO3)c1	-
O=C(O)CCC(=O)NNC(=O)CCC(=O)NCc1ccccc1	-
O=C(COn1nnc2ccc(C(F)(F)F)cc21)Nc1c(Cl)cccc1Cl	-
Cc1ccc(S(=O)(=O)NCc2ccco2)cc1C(N)=O	-
CN(CC(=O)Nc1ccccc1C(=O)N1CCCC1)S(=O)(=O)c1ccc(Cl)cc1	-
COc1ccccc1NC(=O)CNS(=O)(=O)c1ccccc1	-
Cc1c(NC2(C#N)CCCCC2)c(=O)n(-c2ccccc2)n1C	-
Cc1ccc(-n2c(-c3cccc(C)c3)n[nH]c2=S)cc1	-
CC(C)(C)C(=O)CC(=O)Nc1ccc(Cl)c(N)c1	-
O=C(Nc1c2c(nc3ccccc13)CCCC2)c1ccccc1F	-
CCCc1cc(=O)oc2cc(OCC(=O)Nc3cc(C)on3)ccc12	-
CN(C)C(CNC(=S)Nc1ccc(Cl)cc1)c1cccnc1 (centres undefined)	-
